Tests used:
[1] = Selectivity index, ratio of IC50 for human HL7702 cells to IC50 for human H460 cells; type: toxicity
Outline: (§1)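 Selectivity index taken as the logarithm of the ratio of the HL7702 IC50 to the cancer-line IC50. […] Not calculated when an IC50 was lacking.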

[2] = Selectivity index, ratio of IC50 for human HL7702 cells to IC50 for human NCI-H1650 cells; type: toxicity; outline: as §1
NCI-H1650 = assay: Cytotoxicity against human NCI-H1650 cells assessed as reduction in cell viability after 72 hrs by MTT assay; type: functional, cell-based; conditions: NCI-H1650, 72 h
Outline: (§2)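 Cells in RPMI 1640 with 10% heat-inactivated FBS and penicillin/streptomycin at 37 °C, 5% CO2. Seeded at 4000 per well, adhered overnight, then exposed to graded compound concentrations in triplicate wells for 72 h. MTT (5 mg/mL stock) added for 4 h, dissolved in DMSO, A490 read. IC50 is the concentration reducing viability by 50% versus untreated control.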

L02 = assay: Cytotoxicity against human HL7702 cells assessed as reduction in cell viability after 72 hrs by MTT assay; type: cell-based; conditions: L02, 72 h; outline: as §2
NCI-H1975 = assay: Cytotoxicity against human NCI-H1975 cells assessed as reduction in cell viability after 72 hrs by MTT assay; type: functional, cell-based; conditions: NCI-H1975, 72 h; outline: as §2
[3] = Selectivity index, ratio of IC50 for human HL7702 cells to IC50 for human A549 cells; type: toxicity; outline: as §1
A549 [4] = assay: Cytotoxicity against human A549 cells assessed as reduction in cell viability after 72 hrs by MTT assay; type: functional, cell-based; conditions: A549, 72 h; outline: as §2
[5] = Selectivity index, ratio of IC50 for human HL7702 cells to IC50 for human NCI-H1975 cells; type: toxicity; outline: as §1
NCI-H460 = assay: Cytotoxicity against human H460 cells assessed as reduction in cell viability after 72 hrs by MTT assay; type: functional, cell-based; conditions: NCI-H460, 72 h; outline: as §2
A549 [6] = assay: Anticlonogenic activity against human A549 cells assessed as inhibition of clonogenic growth at 9 uM incubated for 2 days followed by replacement of growth media and measured after 8 days by crystal violet staining-based assay relative to control; type: functional
Outline: (§3)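 A549 cells grown in 1640 medium with 10% heat-inactivated FBS at 37 °C, 5% CO2. Seeded at 1000 cells per well, then exposed to drug or left untreated. Medium, with or without drug, replaced after 2 days. 8 days later colonies fixed with 1% methanol and 1% formaldehyde, stained with 0.5% crystal violet and photographed. Percent inhibition expressed relative to control.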

A549 [7] = assay: Anticlonogenic activity against human A549 cells assessed as inhibition of clonogenic growth at 3 uM incubated for 2 days followed by replacement of growth media and measured after 8 days by crystal violet staining-based assay relative to control; type: functional; outline: as §3

Row | SMILES | log(RatioIC50) [1] | log(RatioIC50) [2] | IC50 (NCI-H1650) [µM] | IC50 (L02) [µM] | IC50 (NCI-H1975) [µM] | log(RatioIC50) [3] | IC50 (A549 [4]) [µM] | log(RatioIC50) [5] | IC50 (NCI-H460) [µM] | inhibition at 9 µM (A549 [6]) [%] | inhibition at 3 µM (A549 [7]) [%]
1 | CCN1C/C(=C\c2cc(OC)c(OC)c(OC)c2)C(=O)/C(=C/c2cc(OC)c(OC)c(OC)c2)C1 | 0.42 | 0.19 | 8.2 | 12.8 | 6.5 | 0.48 | 4.2 | 0.29 | 4.9 |  | 
2 | Cc1ccc2nc(NCCN)c3ncc(C)n3c2c1 [BMS-345541] | 0.74 | 0.22 | 9.3 | 15.3 | 8 | 0.25 | 8.6 | 0.28 | 2.8 |  | 
3 | COc1cc(/C=C2\CN(C(=O)C(C)C)C/C(=C\c3cc(OC)c(OC)c(OC)c3)C2=O)cc(OC)c1OC | 0.79 | 0.05 | 10.8 | 12.2 | 1.9 | 1.18 | 0.8 | 0.81 | 2 |  | 
4 | CCC(=O)N1C/C(=C\c2cc(OC)c(OC)c(OC)c2)C(=O)/C(=C/c2cc(OC)c(OC)c(OC)c2)C1 | 0.19 | -0.02 | 4.4 | 4.2 | 1.7 | 0.72 | 0.8 | 0.39 | 2.7 |  | 
5 | COc1cc(/C=C2\CN(C(=O)CCC(=O)O)C/C(=C\c3cc(OC)c(OC)c(OC)c3)C2=O)cc(OC)c1OC |  |  | > 60 | > 60 | > 60 |  | 17.9 |  | > 60 |  | 
6 | O=C1/C(=C/c2ccccc2F)CNC/C1=C\c1ccccc1F | 0.63 | 0.48 | 1.7 | 5.1 | 1.3 | 0.33 | 2.4 | 0.59 | 1.2 |  | 
7 | CCCN1C/C(=C\c2ccc(OC)c(OC)c2)C(=O)/C(=C/c2ccc(OC)c(OC)c2)C1 | 0.71 | 0.12 | 16 | 21 | 11.2 | 0.7 | 4.2 | 0.27 | 4.1 |  | 
8 | CCN1C/C(=C\c2ccc(OC)c(OC)c2)C(=O)/C(=C/c2ccc(OC)c(OC)c2)C1 | 0.43 | -0.09 | 12 | 9.8 | 8.5 | 0.43 | 3.6 | 0.06 | 3.6 |  | 
9 | COc1cc(/C=C2\CNC/C(=C\c3cc(OC)c(OC)c(OC)c3)C2=O)cc(OC)c1OC | 0.7 | 0.26 | 4.2 | 7.6 | 4 | 0.8 | 1.2 | 0.28 | 1.5 |  | 
10 | COc1ccc(/C=C2\CN(C)C/C(=C\c3ccc(OC)c(OC)c3)C2=O)cc1OC | 0.77 | 0.31 | 9 | 18.2 | 6.6 | 1.15 | 1.3 | 0.44 | 3.1 |  | 
11 | COc1ccc(/C=C2\CNC/C(=C\c3ccc(OC)c(OC)c3)C2=O)cc1OC | 0.37 | -0.04 | 16.7 | 15.1 | 10.3 | 0.72 | 2.9 | 0.17 | 6.4 |  | 
12 | O=c1[nH]cc(F)c(=O)[nH]1 [FLUOROURACIL] |  |  |  |  |  |  |  |  |  | 70 | 38
13 | COc1cc(/C=C/C(=O)CC(=O)/C=C/c2ccc(O)c(OC)c2)ccc1O [CURCUMIN] | -0.07 | -0.45 |  | 7.2 | 1.4 | 0.02 | 6.8 | 0.71 | 8.5 |  | 
14 | COc1cc(/C=C2\CN(C(=O)c3ccccc3F)C/C(=C\c3cc(OC)c(OC)c(OC)c3)C2=O)cc(OC)c1OC | 0.47 | 0.36 | 1.9 | 4.4 | 1.4 | 0.8 | 0.7 | 0.5 | 1.5 |  | 

Reference: ChEMBL document CHEMBL4152210, “Design, synthesis, anti-lung cancer activity, and chemosensitization of tumor-selective MCACs based on ROS-mediated JNK pathway activation and NF-κB pathway inhibition” (Eur J Med Chem, 2018)
